According to article PMC4368043 (ACS Chemical Neuroscience, 2014):
“Also recorded” adds a separate entry of the source.

Tests used:
[1] = Microsomal stability assay; type: in vitro ADME; details: mouse, pooled mouse liver microsomes
Procedure, shortened: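 Pooled mouse liver microsomes (1 μg/μL protein) preincubated 10 min at 37 °C with test compound (4 μM final). Started with NADPH (2 mM final) and incubated 1 h at 37 °C with shaking. Zero-time and end samples quenched in 5:1 acetonitrile:water and centrifuged. Indomethacin added as internal standard. Quantified by triple-quadrupole LC-MS/MS in MRM mode; % remaining at 1 h.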

Plasma stability assay = type: in vitro ADME; details: male, C57BL/6, mouse
Procedure, shortened: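 Plasma from male C57BL/6 mice, diluted 1:1 with PBS and warmed to 37 °C. Test compound added to 1 μM final and incubated 3 h at 37 °C with shaking. Zero-time and end samples quenched in 5:1 acetonitrile:water and centrifuged. Indomethacin added as internal standard. Quantified by LC-MS/MS in MRM mode; % remaining at 3 h.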

H4 cells = experiment: Cell viability assay, thapsigargin as stressor; type: cell-based, human; details: 7.5 μM thapsigargin; for EC50: read-out: H4 EC50 ± SEM, cytoprotection, dose-response; for cytoprotective activity against thapsigargin-induced cell death (in words): H4 cells
Procedure, shortened: (§1)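 Cells plated overnight at 37 °C, 5% CO2 in phenol red-free DMEM with 2% FBS (SH-SY5Y 4 × 10^4, H4 2.5 × 10^3 cells/well). Test compound in dose–response for 2 h, then thapsigargin 7.5 μM final for 18 h at 37 °C. Read by MTS absorbance at 490 nm. Viability % = background-subtracted (cell-free medium) relative to DMSO-only, no-thapsigargin wells. EC50 from dose–response curves. ≥3 repeats, mean ± SEM.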

SH-SY5Y cells = experiment: Cell viability assay, thapsigargin as stressor; type: cell-based, human; details: 7.5 μM thapsigargin; for EC50: read-out: SH-SY5Y EC50 ± SEM, cytoprotection, dose-response; for cytoprotective activity against thapsigargin-induced cell death (in words): SH-SY5Y cells
Procedure, shortened: as §1

[2] = tested on: panel of 46 receptors, ion channels, and transporters; experiment: NIMH PDSP off-target panel; type: binding
p38 MAPK [3] = experiment: Immunoblotting of thapsigargin-induced phospho-p38 MAPK in H4 cells; type: cell-based, human; details: compound 25 μM and 5 μM 2 h, then 20 μM thapsigargin 1 h, immunoblot
Procedure, shortened: (§2)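 H4 cells, 2.5 × 10^6 per 10 cm dish, grown overnight in phenol red-free DMEM with 2% FBS, then serum-starved 2 h. Test compound at 25 or 5 μM for 2 h, then thapsigargin 20 μM for 1 h. Lysed in RIPA buffer with protease and phosphatase inhibitors; protein measured by BCA. 50 μg run on 4–12% Bis-Tris SDS-PAGE and transferred to PVDF. Probed for phospho-p38, p38, phospho-JNK and JNK; HRP secondaries, ECL detection.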

p38 MAPK [4] = experiment: Activity of p38 MAPK pathway, H4-CHOP-luciferase reporter cells; type: cell-based, human
Procedure, shortened: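 H4 cells stably carrying pFR-Luc and pFA-CHOP plasmids, 1000 cells/well, grown 24 h in 10% FBS DMEM, then switched to phenol red-free DMEM with 2% FBS. Test compound for 1 h at 37 °C (10 μM with thapsigargin or CDDO-IM; 20 μM with MG132; 50 μM with ionomycin). Read by Steady-Glo luminescence. RLU % = background-subtracted (compound-only wells) relative to inducer-only wells. ≥3 repeats, mean ± SEM, one-way ANOVA.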

JNK = experiment: Immunoblotting of thapsigargin-induced phospho-JNK in H4 cells; type: cell-based, human; details: compound 25 μM and 5 μM 2 h, then 20 μM thapsigargin 1 h, immunoblot
Procedure, shortened: as §2

Row | SMILES | remaining at 1 h, 4 μM [1] [%] | remaining at 3 h, 1 μM (Plasma stability assay) [%] | EC50 (H4 cells) [µM] | EC50 (SH-SY5Y cells) [µM] | cytoprotective activity against thapsigargin-induced cell death (in words) (SH-SY5Y cells) | further results
1 | CC1(C)CC(=O)C2=C(C1)Nc1cc(C(F)(F)F)ccc1NC2c1ccc(N2CCCC2)cc1 (centres unmarked) [4ee, 3,3-Dimethyl-11-(4-(pyrrolidin-1-yl)phenyl)-7-(trifluoromethyl)-2,3,4,5,10,11-hexahydro-1H-dibenzo[b,e][1,4]diazepin-1-one] | 1.8 ± 0.4 | 98.8 ± 3.7 | 18.8 ± 2.77 | 14 ± 0.18 | – | –
2 | CC1(C)CC(=O)C2=C(C1)Nc1cc(C(F)(F)F)ccc1NC2c1ccc(N2CCCCC2)cc1 (centres unmarked) [4ff, 3,3-Dimethyl-11-(4-(piperidin-1-yl)phenyl)-7-(trifluoromethyl)-2,3,4,5,10,11-hexahydro-1H-dibenzo[b,e][1,4]diazepin-1-one] | 4.7 ± 1.7 | ≥ 100 | 19.5 ± 2.15 | 16 ± 0.82 | – | –
3 | CCN(CC)c1ccc(C2Nc3ccc(C(=O)c4ccccc4)cc3NC3=C2C(=O)CC(C)(C)C3)cc1 (centres unmarked) [4hh, 7-Benzoyl-11-(4-(diethylamino)phenyl)-3,3-dimethyl-2,3,4,5,10,11-hexahydro-1H-dibenzo[b,e][1,4]diazepin-1-one] | 7.9 ± 6.3 | ≥ 100 | – | – | very strong cytoprotective activity | off-target interactions in PDSP panel [2]: No significant off-target interactions were detected; p38 activity (phosphorylation) in response to thapsigargin (p38 MAPK [3]): significantly reduced; p38 activation initiated by CDDO-IM (CHOP-luciferase RLU) (p38 MAPK [4]; 10 μM compound 1 h, CDDO-IM 600 nM 18 h): reduced p38 activation; p38 activation initiated by thapsigargin (CHOP-luciferase RLU) (p38 MAPK [4]; 10 μM compound 1 h, thapsigargin 20 nM 18 h): reduced p38 activation; p38 activity stimulated by MG132 (CHOP-luciferase RLU) (p38 MAPK [4]; 20 μM compound 1 h, MG132 740 nM 18 h): had no effect; p38 activation initiated by ionomycin (CHOP-luciferase RLU) (p38 MAPK [4]; 50 μM compound 1 h, ionomycin 120 nM 18 h): reduced p38 activation; calcium regulator-induced p38 MAPK activation (p38 MAPK [4]; H4-CHOP-luciferase reporter cells, inducers that disrupt calcium homeostasis): moderate inhibition; also recorded: inhibits; JNK activity (phosphorylation) in response to thapsigargin (JNK): significantly reduced
4 | CC1(C)CC(=O)C2=C(C1)Nc1cc(C(=O)c3ccccc3)ccc1NC2c1ccc(N2CCCCC2)cc1 (centres unmarked) [4jj, 7-Benzoyl-3,3-dimethyl-11-(4-(piperidin-1-yl)phenyl)-2,3,4,5,10,11-hexahydro-1H-dibenzo[b,e][1,4]diazepin-1-one] | 12.9 ± 1.6 | ≥ 100 | – | – | – | –
5 | CC1(C)CC(=O)C2=C(C1)Nc1cc(C(=O)c3ccccc3)ccc1NC2c1ccc(O)cc1 (centres unmarked) [4ll, 7-Benzoyl-11-(4-hydroxyphenyl)-3,3-dimethyl-2,3,4,5,10,11-hexahydro-1H-dibenzo[b,e] [1,4]diazepin-1-one] | – | – | – | – | devoid of cytoprotective activity | cytoprotective activity against thapsigargin-induced cell death (in words) (H4 cells): devoid of cytoprotective activity
6 | CC1(C)CC(=O)C2=C(C1)Nc1cc(C(=O)c3ccccc3)ccc1NC2c1ccsc1 (centres unmarked) [4mm, 7-Benzoyl-3,3-dimethyl-11-(thiophen-3-yl)-2,3,4,5,10,11-hexahydro-1H-dibenzo[b,e] [1,4]diazepin-1-one] | – | – | – | – | devoid of cytoprotective activity; also recorded: does not | p38 activity (phosphorylation) in response to thapsigargin (p38 MAPK [3]): had no effect; cytoprotective activity against thapsigargin-induced cell death (in words) (H4 cells): devoid of cytoprotective activity; JNK activity (phosphorylation) in response to thapsigargin (JNK): had no effect
7 | CN(C)c1ccc(C2Nc3ccc(Br)cc3NC3=C2C(=O)CC(C)(C)C3)cc1 (centres unmarked) [4s, 7-Bromo-11-(4-(dimethylamino)phenyl)-3,3-dimethyl-2,3,4,5,10,11-hexahydro-1H-dibenzo [b,e][1,4]diazepin-1-one] | – | – | 12.9 ± 0.92 | – | – | –
8 | CC1(C)CC(=O)C2=C(C1)Nc1cc(Br)ccc1NC2c1ccc(N2CCCC2)cc1 (centres unmarked) [4t, 7-Bromo-3,3-dimethyl-11-(4-(pyrrolidin-1-yl)phenyl)-2,3,4,5,10,11-hexahydro-1H-dibenzo [b,e][1,4]diazepin-1-one] | 0.1 ± 0.1 | ≥ 100 | – | 14.6 ± 1.61 | – | –
9 | CCCCN(CCCC)c1ccc(C2Nc3ccc(Br)cc3NC3=C2C(=O)CC(C)(C)C3)cc1 (centres unmarked) [4w, 7-Bromo-11-(4-(dibutylamino)phenyl)-3,3-dimethyl-2,3,4,5,10,11-hexahydro-1H-dibenzo [b,e][1,4]diazepin-1-one] | – | – | 13.1 ± 2.53 | – | but not in SH-SY5Y cells | –
10 | CCN(CC)c1ccc(C2Nc3ccc(-c4ccccc4)cc3NC3=C2C(=O)CC(C)(C)C3)cc1 (centres unmarked) [4y, 11-(4-(Diethylamino)phenyl)-3,3-dimethyl-7-phenyl-2,3,4,5,10,11-hexahydro-1H-dibenzo [b,e][1,4]diazepin-1-one] | 1.8 ± 2.1 | 97.9 ± 5.7 | – | – | – | –
